Among the data in ChEMBL document CHEMBL4346665, “Synthesis and evaluation of tetrahydroquinolin-2(1H)-one derivatives as novel anti-pancreatic cancer agents via targeting autophagy” (Eur J Med Chem, 2019) are Activity values, retold here.

Series [1] in a line: Toxicity in human PANC1 cells xenografted in nude mouse assessed as pathological changes in kidney at 30 mg/kg, ip administered every 3 days for 4 weeks post tumor inoculation by hematoxylin and eosin staining based assay. It is filed as organism-based. As to conditions: in vivo. An outline of the steps:
(§1)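 PANC-1 xenografts in nude mice. Dosing daily at 5, 10 or 20 mg/kg/day for 30 days, or 30 mg/kg every three days for the gemcitabine reference. Tumor volume from diameters and tumor weight at end of study. Body weight monitored, kidney and liver examined. T1-weighted MRI on day 30 with Gd-DTPA contrast via tail vein. Mean ± S.D., n = 5, vs control group.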

Series [2] relates to PANC-1. The experiment in a line: Antitumor activity against human PANC1 cells xenografted in nude mouse assessed as reduction in tumor weight at 30 mg/kg, ip administered every 3 days for 4 weeks post tumor inoculation. It is filed as functional, organism-based. An outline of the steps:
as §1

A short description of series [3]: Toxicity in human PANC1 cells xenografted in nude mouse assessed as pathological changes in liver at 30 mg/kg, ip administered every 3 days for 4 weeks post tumor inoculation by hematoxylin and eosin staining based assay. It is filed as organism-based. As to conditions: in vivo. The method in brief: as §1
A short description of series [4]: Toxicity in human PANC1 cells xenografted in nude mouse assessed as change in body weight at 30 mg/kg, ip administered every 3 days for 4 weeks post tumor inoculation. Conditions: in vivo. The series is classed as organism-based. An outline of the steps:
as §1
On the technique in general: A xenograft is tissue or cells of one species grown in another, often human tumour cells in immunodeficient mice.

For series [5], the system named is PANC-1. As to the kind of experiment: Antitumor activity against human PANC1 cells xenografted in nude mouse assessed as reduction in tumor size at 30 mg/kg, ip administered every 3 days for 4 weeks post tumor inoculation. The series is classed as functional, organism-based. An outline of the steps: as §1

Calls of active or inactive are those of the source. The rule behind the calls is not given here.

For the compound `Nc1ccn([C@@H]2O[C@H](CO)[C@@H](O)C2(F)F)c(=O)n1` [GEMCITABINE], the Activity entry in series [1], in series [3] and in series [4] was “Non-Toxic” each time. Besides, the outcome with PANC-1 [2] and in the series with PANC-1 [5] was Active.
